We go through 14 molecules from ChEMBL document CHEMBL1130238, “Synthesis and biological activity of a series of potent fluoromethyl ketone inhibitors of recombinant human calpain I” (J Med Chem, 1997).

Starred links: 1 amine or outer side, 2 acyl side, 3 side chain; linkers in the order of their positions; H or OH if unused. Non-standard residues stand in square brackets, D forms with d. Residues, ends and D or L forms follow the SMILES beside them. ξ: configuration not given here. *: point of attachment. Hydrocinnamoyl = O=C(CCc1ccccc1)*; ξF = NC(Cc1ccccc1)C(=O)O; Cbz = O=C(OCc1ccccc1)*; Boc = CC(C)(C)OC(=O)*; ξL = CC(C)CC(N)C(=O)O; CO = O=C([*:1])[*:2]; NHBn = c1ccc(CN*)cc1; ξAbu = CCC(N)C(=O)O; ξS = NC(CO)C(=O)O; CH2F = FC*

In test [1] the target is Procathepsin L (Homo sapiens) (UniProt P07711). Kind of test: Compound was tested for inhibitory against cathepsin L. The essentials: (§1)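 Rates of enzyme inactivation for cathepsins B and L were measured using Cbz-Phe-Arg-AMC as the fluorogenic substrate, under previously published assay conditions.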
The target of test [2] is T1, Calpain-1 catalytic subunit (Homo sapiens) (UniProt P07384).
T1 sequence (whole entry): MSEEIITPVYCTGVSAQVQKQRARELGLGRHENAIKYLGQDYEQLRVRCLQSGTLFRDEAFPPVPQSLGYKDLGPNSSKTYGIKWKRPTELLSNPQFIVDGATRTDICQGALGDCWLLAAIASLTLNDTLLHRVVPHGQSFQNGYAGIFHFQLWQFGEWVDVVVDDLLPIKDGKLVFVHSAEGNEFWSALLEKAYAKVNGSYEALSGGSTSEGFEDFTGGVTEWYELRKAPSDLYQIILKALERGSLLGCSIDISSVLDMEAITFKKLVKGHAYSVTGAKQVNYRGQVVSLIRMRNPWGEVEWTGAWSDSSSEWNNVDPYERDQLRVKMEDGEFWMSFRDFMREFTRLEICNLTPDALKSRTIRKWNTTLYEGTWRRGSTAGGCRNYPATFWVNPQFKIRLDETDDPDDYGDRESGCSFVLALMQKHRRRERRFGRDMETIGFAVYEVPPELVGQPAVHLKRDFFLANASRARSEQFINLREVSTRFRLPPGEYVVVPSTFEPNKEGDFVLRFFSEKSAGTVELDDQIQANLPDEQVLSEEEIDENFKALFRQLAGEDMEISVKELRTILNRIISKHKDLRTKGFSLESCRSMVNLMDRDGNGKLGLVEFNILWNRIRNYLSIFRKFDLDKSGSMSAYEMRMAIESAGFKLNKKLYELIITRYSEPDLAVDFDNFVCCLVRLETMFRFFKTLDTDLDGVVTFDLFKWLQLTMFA
As to the kind of experiment: Inhibition of Calpain-I receptor.

Test [3] concerns the target Cathepsin B (Homo sapiens) (UniProt P07858). Kind of test: Compound was tested for inhibitory against cathepsin B. An outline of the steps: as §1
The subject of test [4] is MOLT-4. Kind of test: Inhibitory activity against MOH-4 cells(Human Leukemia T- cells) using intact cell assay method. The class given is functional, cell-based. An outline of the steps: (§2)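 Molt-4 cells (2×10^7/mL in HEPES-buffered saline, pH 7.2–7.5) were preincubated with inhibitor for 10 min at 37 °C, then challenged for 30 min at 37 °C by adding medium containing inhibitor, 10 mM Ca2+ and 40 μM ionomycin. Lysates were immunoblotted for calpain I-mediated spectrin breakdown products. Percent inhibition came from densitometry against no-inhibitor samples; IC50 by nonlinear regression.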

Test [5] deals with Procathepsin L (Homo sapiens) (UniProt P07711). Kind of test: Compound was tested for inhibitory activity against cathepsin L. The essentials:
as §1

For test [6] the target is unchanged. Kind of test: Compound was tested for inhibitory against cathepsin L. The essentials:
as §1

Test [7] has as its target Cathepsin B (Homo sapiens) (UniProt P07858). Kind of test: Compound was tested for inhibitory against Cathepsin B. The essentials: as §1
The subject of test [8] is MOLT-4. As to the kind of experiment: Inhibitory activity against […] cells(Human Leukemia T- cells) using intact cell assay method, at 10 uM. It is filed as functional. An outline of the steps:
as §2

The target in test [9] is Cathepsin B (Homo sapiens) (UniProt P07858). As to the kind of experiment: Compound was tested for inhibitory activities against cathepsin B. An outline of the steps:
as §1

The target in test [10] is T1, Calpain-1 catalytic subunit (Homo sapiens). Kind of test: Compound was tested for inhibitory uM.
For test [11], the target named is Cathepsin B (Homo sapiens) (UniProt P07858). Kind of test: Compound was tested for inhibitory activity against cathepsin B. The essentials:
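Rate of inactivation of cathepsin B, with Cbz-Phe-Arg-AMC as substrate.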

For orientation: IC50 means the concentration at which inhibition is half-maximal. A high value points to weaker potency in that assay. In general, inhibition refers to the percentage by which the read-out fell short of the control. A low value points to a weak effect.

Sequence of Procathepsin L (Homo sapiens) (P07711 114-333 limits assumed): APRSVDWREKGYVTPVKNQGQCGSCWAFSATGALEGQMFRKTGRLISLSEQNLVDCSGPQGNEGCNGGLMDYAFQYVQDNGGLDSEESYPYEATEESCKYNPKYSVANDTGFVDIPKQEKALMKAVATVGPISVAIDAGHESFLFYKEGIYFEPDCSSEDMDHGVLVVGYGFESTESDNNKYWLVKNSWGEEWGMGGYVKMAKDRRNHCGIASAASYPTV

Regarding `CC(C)C[C@H](NC(=O)OCc1ccccc1)C(=O)NC(CO)C(=O)CF` (stereo partly drawn) (Cbz-Leu-[ξS]-CH2F), the K came to 31000 M⁻¹ s⁻¹ in test [1], 21000 M⁻¹ s⁻¹ in [2] and 16300 M⁻¹ s⁻¹ in test [3].

`CC(C)C[C@H](NC(=O)CCc1ccccc1)C(=O)NC(Cc1ccccc1)C(=O)CF` (stereo partly specified) (Hydrocinnamoyl-Leu-[ξF]-CH2F): the figures for the K in test [1], in test [2] and in test [3] were 800 M⁻¹ s⁻¹, 26600 M⁻¹ s⁻¹ and 600 M⁻¹ s⁻¹, respectively.

On to `CC(C)CC(NC(=O)OCc1ccccc1)C(=O)N[C@@H](CC(C)C)C(=O)NC(Cc1ccccc1)C(=O)CF` (stereo partly specified) (Cbz-[ξL]-Leu-[ξF]-CH2F), for which the K in [1] came to 256000 M⁻¹ s⁻¹; in test [2], 290000 M⁻¹ s⁻¹; in test [3], 4600 M⁻¹ s⁻¹. The half-maximal inhibitory concentration (IC50) in test [4] was 100 nM.

As for `CC(C)C[C@H](NC(=O)OCc1ccccc1)C(=O)NC(Cc1ccccc1)C(=O)CF` (stereo partly drawn) (Cbz-Leu-[ξF]-CH2F), the figures for the K in test [1], in [2] and in [3] were 5000 M⁻¹ s⁻¹, 136000 M⁻¹ s⁻¹ and 300 M⁻¹ s⁻¹, respectively. The same molecule displayed an IC50 in [4] of 200 nM.

Take `CC(C)C[C@H](N)C(=O)N[C@@H](Cc1ccccc1)C(=O)CF` (H-Leu-Phe-CH2F): the K worked out at 250 M⁻¹ s⁻¹ in [1], 8000 M⁻¹ s⁻¹ in test [2] and 25 M⁻¹ s⁻¹ in test [3].

On to `CC(C)C[C@H](NC(=O)OCc1ccccc1)C(=O)NC(COC1CCCCO1)C(=O)CF` (stereo partly specified), for which the values for the K in test [2], in test [3] and in test [5] were 100000 M⁻¹ s⁻¹, 9000 M⁻¹ s⁻¹ and 22600 M⁻¹ s⁻¹, respectively. The midpoint of inhibition in test [4], the IC50, lay at 1300 nM.

On to `CC(C)C[C@H](NS(=O)(=O)N1CCOCC1)C(=O)NC(Cc1ccccc1)C(=O)CF` (stereo partly specified), for which the K in test [6] is 3200 M⁻¹ s⁻¹; in test [2] it was 67200 M⁻¹ s⁻¹; in test [3], 100 M⁻¹ s⁻¹. Further, in test [4], the IC50 is 10000 nM.

As to `CC(C)[C@H](NC(=O)OCc1ccccc1)C(=O)NC(Cc1ccccc1)C(=O)CF` (stereo partly drawn) (Cbz-Val-[ξF]-CH2F), the values for the K in [1], in test [2] and in [3] were 21500 M⁻¹ s⁻¹, 35000 M⁻¹ s⁻¹ and 360 M⁻¹ s⁻¹, respectively.

In the case of `CC(C)C[C@H](NC(=O)N1CCc2ccccc2C1)C(=O)NC(Cc1ccccc1)C(=O)CF` (stereo partly specified), the K in test [1] turned out to be 48400 M⁻¹ s⁻¹; in test [7], 7500 M⁻¹ s⁻¹. This molecule also showed an IC50 in test [4] of 200 nM.

Turning to `CC(C)C[C@H](NC(=O)OC(C)(C)C)C(=O)NC(Cc1ccccc1)C(=O)CF` (stereo partly drawn) (Boc-Leu-[ξF]-CH2F), the K worked out at 100 M⁻¹ s⁻¹ in test [1], 68600 M⁻¹ s⁻¹ in test [2] and 150 M⁻¹ s⁻¹ in test [9]. Moreover, in [8], the inhibition at 10 µM amounted to 42%.

Take `CC(C)C[C@H](NC(=O)NCc1ccccc1)C(=O)NC(Cc1ccccc1)C(=O)CF` (stereo partly specified) ({NHBn-CO}-Leu-[ξF]-CH2F): the K in test [2] was determined as 67000 M⁻¹ s⁻¹; in [5] it was 9400 M⁻¹ s⁻¹; in [7], 275 M⁻¹ s⁻¹. The half-inhibitory concentration (IC50) in [4] stood at 800 nM.

For the molecule `CC(NC(=O)[C@H](Cc1ccccc1)NC(=O)OCc1ccccc1)C(=O)CF` (stereo partly specified), the figures for the K in test [1], in test [10] and in [11] were 110000 M⁻¹ s⁻¹, “No significant inhibition” and 21000 M⁻¹ s⁻¹, respectively.

In test [2], `CC(C)C[C@H](NC(=O)[C@H]1O[C@@H]1C(=O)O)C(=O)NCCCCN=C(N)N` returned a K of 4700 M⁻¹ s⁻¹.

On to `CCC(NC(=O)[C@H](CC(C)C)NC(=O)OCc1ccccc1)C(=O)CF` (stereo partly drawn) (Cbz-Leu-[ξAbu]-CH2F), for which the K in [1] amounted to 64000 M⁻¹ s⁻¹; in [2], 24200 M⁻¹ s⁻¹; in [3], 24500 M⁻¹ s⁻¹.
